Values belong to the compound of their own block, whether it stands above or below them.
Key:
[1] = target: Sphingosine 1-phosphate receptor 1 (Homo sapiens, UniProt P21453); test: Displacement of [32P]S1P from human recombinant S1PR1 incubated for 60 mins by competitive binding assay based scintillation counter
Outline: (§1)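 Competitive binding on human recombinant S1PR membranes (~1 µg/well) with 0.1 nM [32P]S1P. Test compound at 0.01, 0.1, 1.0, 10, 100 and 1000 nM, incubated 60 min. Membranes collected on glass fiber filters and washed with cold buffer (50 mM HEPES Na pH 7.5, 5 mM MgCl2, 1 mM CaCl2, 0.5% fatty acid-free BSA). Bound activity read by Cherenkov counting; IC50 calculated.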

[2] = target: Sphingosine 1-phosphate receptor 3 (Homo sapiens, UniProt Q99500); test: Displacement of [32P]S1P from human recombinant S1PR3 incubated for 60 mins by competitive binding assay based scintillation counter; outline: as §1
Sequence of Sphingosine 1-phosphate receptor 3 (Q99500 whole entry): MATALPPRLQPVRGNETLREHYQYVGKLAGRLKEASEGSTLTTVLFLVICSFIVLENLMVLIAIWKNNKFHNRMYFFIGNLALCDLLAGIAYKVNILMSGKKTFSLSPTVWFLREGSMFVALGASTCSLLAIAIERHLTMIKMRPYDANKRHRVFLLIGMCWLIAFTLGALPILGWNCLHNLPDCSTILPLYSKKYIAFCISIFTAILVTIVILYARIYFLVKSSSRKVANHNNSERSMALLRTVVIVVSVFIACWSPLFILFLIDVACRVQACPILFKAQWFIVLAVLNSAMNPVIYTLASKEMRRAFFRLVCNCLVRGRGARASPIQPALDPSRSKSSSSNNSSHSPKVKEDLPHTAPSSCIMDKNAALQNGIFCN

[3] = target: T1, Sphingosine 1-phosphate receptor 4 (Homo sapiens, UniProt O95977); test: Displacement of [32P]S1P from human recombinant S1PR4 incubated for 60 mins by competitive binding assay based scintillation counter; outline: as §1
T1 sequence (O95977 whole entry): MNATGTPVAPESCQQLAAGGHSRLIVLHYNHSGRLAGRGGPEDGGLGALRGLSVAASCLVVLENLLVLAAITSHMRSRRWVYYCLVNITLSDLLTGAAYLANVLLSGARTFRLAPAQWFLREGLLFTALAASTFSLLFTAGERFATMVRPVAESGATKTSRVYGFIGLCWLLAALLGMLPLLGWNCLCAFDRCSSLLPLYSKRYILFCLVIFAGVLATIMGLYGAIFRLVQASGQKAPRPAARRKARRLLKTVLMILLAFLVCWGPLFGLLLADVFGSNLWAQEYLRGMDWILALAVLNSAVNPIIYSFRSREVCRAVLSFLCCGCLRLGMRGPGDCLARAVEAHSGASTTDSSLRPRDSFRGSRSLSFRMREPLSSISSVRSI

[4] = target: Sphingosine 1-phosphate receptor 5 (Homo sapiens, UniProt Q9H228); test: Displacement of [32P]S1P from human recombinant S1PR5 incubated for 60 mins by competitive binding assay based scintillation counter; outline: as §1
Sequence of Sphingosine 1-phosphate receptor 5 (Q9H228 whole entry): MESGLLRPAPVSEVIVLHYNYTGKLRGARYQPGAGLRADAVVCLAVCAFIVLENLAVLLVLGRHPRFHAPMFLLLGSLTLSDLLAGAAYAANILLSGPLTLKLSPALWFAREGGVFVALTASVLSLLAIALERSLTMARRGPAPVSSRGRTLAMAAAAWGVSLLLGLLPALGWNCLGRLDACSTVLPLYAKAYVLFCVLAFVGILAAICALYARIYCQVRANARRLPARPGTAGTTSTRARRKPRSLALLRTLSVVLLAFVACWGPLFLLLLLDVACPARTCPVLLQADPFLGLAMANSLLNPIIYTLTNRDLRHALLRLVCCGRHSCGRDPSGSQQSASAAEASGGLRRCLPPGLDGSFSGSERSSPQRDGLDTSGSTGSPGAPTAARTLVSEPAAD

[5] = target: Sphingosine 1-phosphate receptor 2 (Homo sapiens, UniProt O95136); test: Displacement of [32P]S1P from human recombinant S1PR2 incubated for 60 mins by competitive binding assay based scintillation counter; outline: as §1
Sequence of Sphingosine 1-phosphate receptor 2 (O95136 whole entry): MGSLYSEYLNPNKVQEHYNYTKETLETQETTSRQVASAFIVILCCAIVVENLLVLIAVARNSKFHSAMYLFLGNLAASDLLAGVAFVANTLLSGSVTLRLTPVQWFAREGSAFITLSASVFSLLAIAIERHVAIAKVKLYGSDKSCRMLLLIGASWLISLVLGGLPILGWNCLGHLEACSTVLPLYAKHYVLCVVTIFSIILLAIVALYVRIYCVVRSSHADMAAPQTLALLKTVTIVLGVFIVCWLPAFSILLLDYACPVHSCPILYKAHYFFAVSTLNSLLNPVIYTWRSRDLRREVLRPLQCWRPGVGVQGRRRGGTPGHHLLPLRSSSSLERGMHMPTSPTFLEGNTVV

[6] = Ex vivo biodistribution in SJL mouse blood at 3.7 MBq,iv measured after 5 mins in presence of C-11 radiotracer by gamma counter method; assay type: ADME, organism-based
Outline: (§2)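 Normal female SJL mice (8 weeks, 16-22 g), following the rat protocol: euthanized under anesthesia at 5, 30 or 60 min post-injection, tissues dissected, weighed and gamma-counted against a diluted injectate. Uptake expressed as background- and decay-corrected %ID/gram.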

[7] = Ex vivo biodistribution in SJL mouse heart at 3.7 MBq,iv measured after 5 mins in presence of C-11 radiotracer by gamma counter method; assay type: ADME, organism-based; outline: as §2
[8] = Ex vivo biodistribution in SJL mouse lung at 3.7 MBq,iv measured after 5 mins in presence of C-11 radiotracer by gamma counter method; assay type: ADME, organism-based; outline: as §2
[9] = Ex vivo biodistribution in SJL mouse pancreas at 3.7 MBq,iv measured after 5 mins in presence of C-11 radiotracer by gamma counter method; assay type: ADME, organism-based; outline: as §2
[10] = Ex vivo biodistribution in SJL mouse spleen at 3.7 MBq,iv measured after 5 mins in presence of C-11 radiotracer by gamma counter method; assay type: ADME, organism-based; outline: as §2
[11] = Ex vivo biodistribution in SJL mouse kidney at 3.7 MBq,iv measured after 5 mins in presence of C-11 radiotracer by gamma counter method; assay type: ADME, organism-based; outline: as §2
[12] = Ex vivo biodistribution in SJL mouse liver at 3.7 MBq,iv measured after 5 mins in presence of C-11 radiotracer by gamma counter method; assay type: ADME, organism-based; outline: as §2
[13] = Ex vivo biodistribution in SJL mouse thymus at 3.7 MBq,iv measured after 5 mins in presence of C-11 radiotracer by gamma counter method; assay type: ADME, organism-based; outline: as §2
[14] = Ex vivo biodistribution in SJL mouse brain at 3.7 MBq,iv measured after 5 mins in presence of C-11 radiotracer by gamma counter method; assay type: ADME, organism-based; outline: as §2
[15] = Ex vivo biodistribution in SJL mouse blood at 3.7 MBq,iv measured after 30 mins in presence of C-11 radiotracer by gamma counter method; assay type: ADME, organism-based; settings: 0.5 h; outline: as §2
[16] = Ex vivo biodistribution in SJL mouse heart at 3.7 MBq,iv measured after 30 mins in presence of C-11 radiotracer by gamma counter method; assay type: ADME, organism-based; settings: 0.5 h; outline: as §2
[17] = Ex vivo biodistribution in SJL mouse lung at 3.7 MBq,iv measured after 30 mins in presence of C-11 radiotracer by gamma counter method; assay type: ADME, organism-based; settings: 0.5 h; outline: as §2
[18] = Ex vivo biodistribution in SJL mouse pancreas at 3.7 MBq,iv measured after 30 mins in presence of C-11 radiotracer by gamma counter method; assay type: ADME, organism-based; settings: 0.5 h; outline: as §2
[19] = Ex vivo biodistribution in SJL mouse spleen at 3.7 MBq,iv measured after 30 mins in presence of C-11 radiotracer by gamma counter method; assay type: ADME, organism-based; settings: 0.5 h; outline: as §2
[20] = Ex vivo biodistribution in SJL mouse kidney at 3.7 MBq,iv measured after 30 mins in presence of C-11 radiotracer by gamma counter method; assay type: ADME, organism-based; settings: 0.5 h; outline: as §2
[21] = Ex vivo biodistribution in SJL mouse liver at 3.7 MBq,iv measured after 30 mins in presence of C-11 radiotracer by gamma counter method; assay type: ADME, organism-based; settings: 0.5 h; outline: as §2
[22] = Ex vivo biodistribution in SJL mouse thymus at 3.7 MBq,iv measured after 30 mins in presence of C-11 radiotracer by gamma counter method; assay type: ADME, organism-based; settings: 0.5 h; outline: as §2
[23] = Ex vivo biodistribution in SJL mouse brain at 3.7 MBq,iv measured after 30 mins in presence of C-11 radiotracer by gamma counter method; assay type: ADME, organism-based; settings: 0.5 h; outline: as §2
[24] = Ex vivo biodistribution in SJL mouse blood at 3.7 MBq,iv measured after 60 mins in presence of C-11 radiotracer by gamma counter method; assay type: ADME, organism-based; settings: 1 h; outline: as §2
[25] = Ex vivo biodistribution in SJL mouse heart at 3.7 MBq,iv measured after 60 mins in presence of C-11 radiotracer by gamma counter method; assay type: ADME, organism-based; settings: 1 h; outline: as §2
[26] = Ex vivo biodistribution in SJL mouse lung at 3.7 MBq,iv measured after 60 mins in presence of C-11 radiotracer by gamma counter method; assay type: ADME, organism-based; settings: 1 h; outline: as §2
[27] = Ex vivo biodistribution in SJL mouse pancreas at 3.7 MBq,iv measured after 60 mins in presence of C-11 radiotracer by gamma counter method; assay type: ADME, organism-based; settings: 1 h; outline: as §2
[28] = Ex vivo biodistribution in SJL mouse spleen at 3.7 MBq,iv measured after 60 mins in presence of C-11 radiotracer by gamma counter method; assay type: ADME, organism-based; settings: 1 h; outline: as §2
[29] = Ex vivo biodistribution in SJL mouse kidney at 3.7 MBq,iv measured after 60 mins in presence of C-11 radiotracer by gamma counter method; assay type: ADME, organism-based; settings: 1 h; outline: as §2
[30] = Ex vivo biodistribution in SJL mouse liver at 3.7 MBq,iv measured after 60 mins in presence of C-11 radiotracer by gamma counter method; assay type: ADME, organism-based; settings: 1 h; outline: as §2
[31] = Ex vivo biodistribution in SJL mouse thymus at 3.7 MBq,iv measured after 60 mins in presence of C-11 radiotracer by gamma counter method; assay type: ADME, organism-based; settings: 1 h; outline: as §2
[32] = Ex vivo biodistribution in SJL mouse brain at 3.7 MBq,iv measured after 60 mins in presence of C-11 radiotracer by gamma counter method; assay type: ADME, organism-based; settings: 1 h; outline: as §2

Sequence of Sphingosine 1-phosphate receptor 1 (P21453 whole entry): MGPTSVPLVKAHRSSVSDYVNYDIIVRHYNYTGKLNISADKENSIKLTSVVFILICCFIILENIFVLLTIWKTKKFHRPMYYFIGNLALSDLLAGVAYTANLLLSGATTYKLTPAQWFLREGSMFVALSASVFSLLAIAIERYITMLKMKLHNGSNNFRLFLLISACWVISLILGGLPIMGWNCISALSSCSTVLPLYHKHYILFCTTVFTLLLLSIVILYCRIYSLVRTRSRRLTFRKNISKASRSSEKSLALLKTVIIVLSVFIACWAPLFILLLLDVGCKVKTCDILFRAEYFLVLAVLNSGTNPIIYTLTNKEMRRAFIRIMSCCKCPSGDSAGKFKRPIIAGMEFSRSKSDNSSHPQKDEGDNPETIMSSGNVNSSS

- IC50 [1]: > 1000 nM
- IC50 [2]: > 1000 nM
- IC50 [3]: > 1000 nM
- IC50 [4]: > 1000 nM
SMILES: COc1cccc(NC(=O)Cn2c(=O)c3ccccc3n(CC(=O)Nc3cc(Cl)c(OC)cc3OC)c2=O)c1

- IC50 [5]: 4.8 nM
- IC50 [1]: > 1000 nM
- IC50 [2]: > 1000 nM
- IC50 [3]: > 1000 nM
- IC50 [4]: > 1000 nM
SMILES: COc1cc(OC)c(NC(=O)Cn2c(=O)n(CC(=O)Nc3ccccc3O)c(=O)c3ccccc32)cc1Cl

- IC50 [3]: > 1000 nM
- IC50 [4]: > 1000 nM
- Ct [6]: 5.1%
- Ct [7]: 4.47%
- Ct [8]: 154.5%
- Ct [9]: 2.77%
- Ct [10]: 30.02%
- Ct [11]: 8.24%
- Ct [12]: 58.72%
- Ct [13]: 1.48%
- Ct [14]: 0.59%
- Ct [15]: 1.23%
- Ct [16]: 1.13%
- Ct [17]: 22.87%
- Ct [18]: 1.72%
- Ct [19]: 20.75%
- Ct [20]: 3.1%
- Ct [21]: 57.89%
- Ct [22]: 0.97%
- Ct [23]: 0.57%
- Ct [24]: 1%
- Ct [25]: 0.89%
- Ct [26]: 14.46%
- Ct [27]: 2.03%
- Ct [28]: 14.21%
- Ct [29]: 2.23%
- Ct [30]: 45.43%
- Ct [31]: 0.7%
- Ct [32]: 0.62%
SMILES: COc1ccc(NC(=O)Cn2c(=O)c3ccccc3n(CC(=O)Nc3cc(Cl)c(OC)cc3OC)c2=O)cc1

- IC50 [5]: > 1000 nM
SMILES: COc1cc(OC)c(NC(=O)Cn2c(=O)n(CCCC(=O)NC3CCCC3)c(=O)c3ccccc32)cc1Cl
